{"source": "paper PMC3355950", "about": "(The Journal of Neuroscience, 2012)", "key": {"GluN1/GluN2A": {"biological_target": "GluN1/GluN2A (Rattus norvegicus, UniProt P35439+Q00959)", "sequence (Q00959 23-1464, other chains not shown)": "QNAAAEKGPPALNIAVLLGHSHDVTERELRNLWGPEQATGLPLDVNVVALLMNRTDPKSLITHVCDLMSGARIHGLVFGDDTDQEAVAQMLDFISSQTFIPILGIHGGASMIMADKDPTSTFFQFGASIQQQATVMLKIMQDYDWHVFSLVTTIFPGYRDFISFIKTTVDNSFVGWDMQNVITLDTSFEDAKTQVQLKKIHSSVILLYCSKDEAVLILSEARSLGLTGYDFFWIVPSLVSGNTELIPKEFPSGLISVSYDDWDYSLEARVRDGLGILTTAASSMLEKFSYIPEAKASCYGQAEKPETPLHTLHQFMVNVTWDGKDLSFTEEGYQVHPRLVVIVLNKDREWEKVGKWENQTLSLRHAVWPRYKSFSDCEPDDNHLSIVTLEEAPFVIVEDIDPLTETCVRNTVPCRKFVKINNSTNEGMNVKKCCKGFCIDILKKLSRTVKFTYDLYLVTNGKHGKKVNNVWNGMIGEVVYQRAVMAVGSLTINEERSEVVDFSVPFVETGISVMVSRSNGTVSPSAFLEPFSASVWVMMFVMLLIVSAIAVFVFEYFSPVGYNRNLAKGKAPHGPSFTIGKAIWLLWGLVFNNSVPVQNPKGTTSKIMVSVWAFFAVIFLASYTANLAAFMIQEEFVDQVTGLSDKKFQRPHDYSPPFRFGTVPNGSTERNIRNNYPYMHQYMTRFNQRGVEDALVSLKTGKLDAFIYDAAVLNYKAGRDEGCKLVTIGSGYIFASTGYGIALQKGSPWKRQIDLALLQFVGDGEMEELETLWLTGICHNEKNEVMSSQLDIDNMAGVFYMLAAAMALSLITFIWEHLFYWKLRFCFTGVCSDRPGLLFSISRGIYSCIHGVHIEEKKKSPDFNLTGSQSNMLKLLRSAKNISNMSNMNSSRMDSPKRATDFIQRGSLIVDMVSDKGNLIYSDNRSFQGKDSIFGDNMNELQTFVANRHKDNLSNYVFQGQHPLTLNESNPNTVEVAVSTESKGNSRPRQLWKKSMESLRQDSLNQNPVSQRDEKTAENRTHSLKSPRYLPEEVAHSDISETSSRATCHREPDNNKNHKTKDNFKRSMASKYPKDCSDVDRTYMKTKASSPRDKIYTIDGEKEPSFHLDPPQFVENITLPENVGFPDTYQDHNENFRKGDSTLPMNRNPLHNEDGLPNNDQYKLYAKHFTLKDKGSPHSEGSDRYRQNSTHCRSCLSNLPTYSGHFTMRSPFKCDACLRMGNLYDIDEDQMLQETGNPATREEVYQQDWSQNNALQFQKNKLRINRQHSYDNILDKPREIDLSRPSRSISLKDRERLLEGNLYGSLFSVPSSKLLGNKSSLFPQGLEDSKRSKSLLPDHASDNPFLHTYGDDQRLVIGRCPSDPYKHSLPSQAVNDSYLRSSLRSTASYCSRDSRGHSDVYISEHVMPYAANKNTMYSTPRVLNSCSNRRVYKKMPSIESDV", "experiment": "Whole-cell voltage-clamp recordings, HEK293 cells, rapid solution exchange", "type": "cell-based", "details": "50 μM glutamate", "in_short": "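HEK293 cells were plated on poly-D-lysine coverslips about 48 h ahead and calcium-phosphate cotransfected with GluN1, GluN2A and GFP (1:1:1). 200 μM D,L-APV and 200 μM 7-chlorokynurenic acid were added after transfection. Whole-cell recording was done about 24 h later at −60 mV and 23°C on lifted cells with piezo-driven theta-glass exchange.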"}, "[1]": {"system": "GluN2B-containing NMDA receptors", "details": "ref Williams, 1993; cited from earlier work"}, "[2]": {"details": "brief application (10 ms) of 1000 μM glycine, antagonist 0.3 μM"}}}
{"smiles": "O=C(O)c1cc(O)c2ccc(Cl)cc2n1", "note": "[7CKA, 7-chlorokynurenic acid]", "values": [{"measurement": "% fast", "setting": "GluN1/GluN2A; [2]", "result": "34 ± 6", "unit": "%"}, {"measurement": "τfast", "setting": "GluN1/GluN2A; [2]", "result": "46 ± 7", "unit": "ms"}, {"measurement": "τslow", "setting": "GluN1/GluN2A; [2]", "result": "158 ± 10", "unit": "ms"}, {"measurement": "deactivation time constant, mono-exponential fit (τslow)", "setting": "GluN1/GluN2A; long application (5 seconds) of 1000 μM glycine, antagonist 0.3 μM", "result": "128 ± 14", "unit": "ms"}]}
{"smiles": "O=C(O)c1cc(O)c2c(Cl)cc(Cl)cc2n1", "note": "[DCKA, 7,5-dichlorokynurenic acid]", "values": [{"measurement": "Peak response to a brief glycine application", "setting": "GluN1/GluN2A; 0.3 μM, 1 mM glycine 10 ms", "result": "43 ± 13 % of control"}, {"measurement": "Effect on deactivation time course", "setting": "GluN1/GluN2A; 0.3 μM, brief (10 ms) or long (5 seconds) 1 mM glycine", "result": "did not alter the deactivation time course"}]}
{"smiles": "CC(C(O)c1ccc(O)cc1)N1CCC(Cc2ccccc2)CC1", "note": "(stereo not shown) [ifenprodil]", "values": [{"measurement": "selectivity for GluN2B-containing NMDA receptors", "setting": "[1]", "result": "over 500 fold"}]}
